High-throughput results (PubChem)
The list is not random: actives were taken first. Their share in the collection is about 2.8%.
PAFAH1B3 FP inh: PAFAH1B3 (human) inhibition; recombinant PAFAH1B3, FP-rhodamine probe, fluorescence polarization; inhibition, % at 3.39 µM; 340,000 compounds, 0.28% hits; AID 492972;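 active means inhibition above the screen-wide average of all tested compounds plus 3 SD, cut at about 25% in these data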;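 further: 0% = enzyme with DMSO only and 100% = wells lacking PAFAH1B3 protein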
pPAFAH inh: inhibitors of human plasma PAF acetylhydrolase (pPAFAH) | Q13093 | recombinant pPAFAH, FP-rhodamine probe fluorescence polarization | inhibition, % at 3.39 µM | 330,000 compounds, 1.5% hits | AID 463082;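 active means inhibition above the mean inhibition across the screen plus 3 SD, cut at about 25% in these data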;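 further: inhibitors block binding of the rhodamine activity-based probe so polarization drops; 0% = enzyme with DMSO and 100% = wells lacking pPAFAH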
Target sequence (Q13093 whole entry, looked up): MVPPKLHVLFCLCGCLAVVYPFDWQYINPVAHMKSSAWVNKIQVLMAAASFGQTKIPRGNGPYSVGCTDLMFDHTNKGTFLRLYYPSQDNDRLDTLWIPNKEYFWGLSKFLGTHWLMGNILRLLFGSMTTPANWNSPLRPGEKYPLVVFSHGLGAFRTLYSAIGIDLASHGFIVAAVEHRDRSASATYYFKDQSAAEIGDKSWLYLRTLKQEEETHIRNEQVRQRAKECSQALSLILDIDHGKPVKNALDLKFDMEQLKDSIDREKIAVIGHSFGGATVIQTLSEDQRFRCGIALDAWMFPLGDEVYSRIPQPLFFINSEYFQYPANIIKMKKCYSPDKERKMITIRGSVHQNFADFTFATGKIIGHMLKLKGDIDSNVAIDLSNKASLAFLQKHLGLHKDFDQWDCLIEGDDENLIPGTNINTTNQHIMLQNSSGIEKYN
HTRA1 inhibitor: blocks human HTRA1 serine peptidase | Q92743 | recombinant HTRA1, FP-rhodamine activity-based probe, fluorescence polarization | 340,000 compounds, 0.5% hits | inhibition, % at 5.96 µM | AID 504803; in the data active means inhibition above about 36%;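 further: 0% = enzyme with DMSO and 100% = wells lacking enzyme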
mABHD4 FP: inhibitors of mouse ABHD4 | 370,000 compounds, 0.54% hits | Q8VD66 | purified mABHD4, FP-Rh probe fluorescence polarization | inhibition, % at 8.92 µM;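 active means inhibition exceeding the mean over every tested compound plus 3 SD, cut at about 30% in these data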;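 further: 0% = plate median of compound wells and 100% = S159A mutant with DMSO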
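system = mouse ABHD4 enzyme, wild type | medium = HEPES pH 7.0, NaCl, Pluronic buffer | also added = FP-Rh probe | incubation = Enzyme–compound pre-incubation 45 min, then probe 60 min, both 25 °C | technique = fluorescence polarization, excitation 525 nm, emission 598 nm, BODIPY TMR filters | controls = S159A mutant high control, sample median low control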
PAFAH1B2 inh: blocks human PAF acetylhydrolase 1b catalytic subunit 2 | recombinant PAFAH1B2, FP-rhodamine activity probe, fluorescence polarization | inhibition, % at 3.39 µM | AID 492953 | P68402 | 340,000 compounds, 1.2% hits;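 active means inhibition above the mean of all tested compounds plus 3 SD, cut at about 24% in these data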;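 further: 0% = enzyme with DMSO and 100% = wells lacking PAFAH1B2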
PAFAH2 FP inh: inhibitors of human PAFAH2; inhibition, % at 3.39 µM; recombinant PAFAH2, FP-rhodamine activity probe, fluorescence polarization; 340,000 compounds, 0.99% hits; Q99487;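 active means inhibition above the mean over all tested compounds plus 3 SD, cut at about 30% in these data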;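 further: inhibitors block probe labeling of enzyme so polarization drops; 0% = enzyme with DMSO and 100% = wells lacking PAFAH2 protein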
PAFAH1B3 conf FP: PAFAH1B3 (human) inhibition, confirmed. shares compounds with PAFAH1B3 FP inh. recombinant PAFAH1B3, FP-Rh activity-based probe, fluorescence polarization. inhibition, % at 3.39 µM. 390 compounds, 30% hits. AID 493032;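 active means average inhibition over triplicate runs above the hit cutoff set in the earlier primary screen, cut at about 25% in these data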;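 further: 0% = enzyme with DMSO and 100% = wells lacking PAFAH1B3 protein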
The depositor's hits bear a star; . = not tested or not shown; ! = not confirmed by another sample.

SMILES	PAFAH1B3 FP inh	pPAFAH inh	HTRA1 inhibitor	mABHD4 FP	PAFAH1B2 inh	PAFAH2 FP inh	PAFAH1B3 conf FP
O=C(COC(=O)/C=C/c1ccc(S(=O)(=O)N2CCOCC2)cc1)NCc1ccc(Cl)cc1	1	11	5	-3	4	15	.
COn1c(-c2ccccc2)nc2c1CCc1c-2no[n+]1[O-]	26*	5	-1	-2	4	2	27*
O=C1CC(c2ccccc2)CN1C(=O)c1cccnc1 (stereo unspecified)	0	2	0	2	3	-2	.
O=[N+]([O-])c1cnc2ccccc2c1Sc1ccccc1	.	.	.	2	.	.	.
Cc1ccc(NCCN(C)C)c2c(=O)c3cc(O)ccc3sc12	3	.	21	18	3	4	.
Cc1nn(-c2ccccc2)c2sc(C(=O)N3CCC4(CC3)OCCO4)cc12	.	.	.	-9	.	.	.
CN1C(=O)c2cc(NC(=O)Nc3ccccc3F)ccc2OC[C@H]2O[C@@H](CC(=O)NCc3ccc(-c4ccccc4)cc3)CC[C@@H]21	.	.	.	-4	.	.	.
COC(=O)[C@]12C[C@H](CC(=O)NCCc3ccccc3OC)C(=O)N(Cc3cccc4ccccc34)C1=C[C@H](COCc1ccccc1)O[C@@H]2C	.	.	.	-13	.	.	.
Cn1cc(C=C2C(=O)CC(C)(C)CC2=O)c2ccccc21	3	-2	1	-3	3	23	.
CCCOc1cc2c(C#N)c(N3CCCC3)nc(N)c2c(N)n1	28*	7	17	1	10	15	15
O=c1[nH]c(Nc2ccccc2)cc2cc(Br)ccc12	61*	16	5	22	16	18	14
Cc1nc2sc3c(c2c(=O)o1)CCCC3	5	8	3	15	6	7	.
O=C1NC(c2ccccc2)C(c2ccccc2)N1 (stereo unspecified)	50*	.	-6	-5	5	12	39*
O=C(COC(=O)CCNS(=O)(=O)c1ccc(Cl)cc1)NCc1ccccc1	.	.	4	1	.	.	.
O=C(COC(=O)Cc1cccs1)NCC(=O)Nc1ccc(F)cc1	42*	5	-1	0	7	1	8
COC(=O)N/N=C1/C/C(=N\NC(=O)OC)c2ccccc21	38*	4	8	6	3	18	16
COC(=O)CCC(=O)OC1(C)C(=O)C2=CN(CCc3ccccn3)C(c3ccc(OC)cc3)=CC2=C(Br)C1=O (stereo unspecified)	30*	20	37*	.	1	13	4
CCc1nnc(N/N=C/c2cc(Br)c(O)cc2O)n1N	26*	7	20	13	9	6	19
S=C(Nc1ccc2nsnc2c1)N1CCCCCC1	32*	2	0	1	9	15	10
CCc1nc2ccc(C(=O)N3CCN(CC)CC3)cc2nc1CC	28*	-1	1	-1	18	28	8
Cc1ccc(C(=O)O)cc1N1C(=O)c2cccc3cc(Br)cc(c23)C1=O	57*	5	-1	-4	3	2	57*
CC(C)Oc1ccc(Oc2ccc(C#C[C@H](C)N3C(=O)c4ccccc4C3=O)cc2)cn1	.	.	.	-5	.	.	.
C[C@@H]1O[C@@H](Oc2c(-c3ccc(O)c(O)c3)oc3cc(O)cc(O)c3c2=O)[C@H](O)[C@H](O)[C@H]1O	27*!	3	-3	21	-4	-11	17
CSc1ccc(/C=N/Nc2cccc(C(=O)O)c2)cc1	33*	.	4	.	22	20	26*
O=C(O)CCCCCCCCCCCNC(=O)NC12CC3CC(CC(C3)C1)C2	26*	0	2	1	4	0	6
SMILES	PAFAH1B3 FP inh	pPAFAH inh	HTRA1 inhibitor	mABHD4 FP	PAFAH1B2 inh	PAFAH2 FP inh	PAFAH1B3 conf FP
O=C(COC(=O)c1ccc([N+](=O)[O-])s1)c1ccc[nH]1	33*	17	24	2	7	15	26*
Cc1ccc(S(=O)(=O)NC(=O)Nc2ccc(C)cc2C)cc1	28*	.	3	3	5	-5	7
O=C(COC(=O)CCS(=O)(=O)c1ccc(Cl)cc1)NC1CCCCC1	11	20	0	9	9	1	.
CCN(CC)c1ccc(NC2=C(Cl)C(=O)c3ccccc3C2=O)cc1	26*	10	36	.	6	28	36*
C[C@@H]1OCN(C)[C@H]2C[C@H]3c4[nH]c5cccc(-c6ccccc6)c5c4CCN3C[C@@H]12	.	.	.	-1	.	.	.
COc1ccc(OC)c(Nc2cc3ccccc3c(=O)[nH]2)c1	38*	2	6	29	6	12	15
COc1ccc2c(c1)CCCN2C(=O)C1CCCN(S(=O)(=O)c2cc(OC)ccc2OC)C1 (stereo unspecified)	.	.	.	-4	.	.	.
C[C@H](O)[C@@H]1CN2CCc3c([nH]c4cccc(-c5ccccc5)c34)[C@@H]2C[C@@H]1N(C)C(=O)c1ccco1	.	.	.	0	.	.	.
COc1ccc(-c2cc(NC(=O)Cc3c(C)[nH]c4ccccc34)ccc2Nc2cccnc2)cc1F	.	.	.	9	.	.	.
Cn1cccc1C(=O)N1CCN(S(=O)(=O)c2cccc3ccccc23)CC1	.	.	.	-3	.	.	.
O=C1C(=NO)CCc2ccccc21	37*	.	26	22	12	18	23
COC(=O)[C@]12C[C@H](CC(=O)NCc3ccc(C)o3)C(=O)N(Cc3ccccc3)C1=C[C@H](C1CCCC1)O[C@@H]2C	.	.	.	-12	.	.	.
COc1ccc(C(=O)C[n+]2ccccc2/C=N/O)cc1	26*	2	1	-2	5	8	18
COc1ccc(NC(=O)c2cccc(N3C(=O)c4ccc(C(=O)Nc5ccc(OC)c(O)c5)cc4C3=O)c2)cc1O	26*	5	4	20	12	-5	17
CC(C)CNS(=O)(=O)/C=C/c1ccccc1CNC(=O)OC(C)(C)C	.	.	.	-9	.	.	.
CCCC(=O)NC1=C(Cl)C(=O)c2ccccc2C1=O	38*	.	2	10	6	20	14
Cc1nc(C)c(-c2csc(Nc3cccc(O)c3)n2)s1	8	15	-2	12	10	21	.
